Measured values: ChEMBL document CHEMBL1123290, “Synthesis, antimalarial activity, and quantitative structure-activity relationships of tebuquine and a series of related 5-[(7-chloro-4-quinolinyl)amino]-3-[(alkylamino)methyl] [1,1'-biphenyl]-2-ols and N omega-oxides” (1986)

Legend:
Type in all cases: functional
[1] = tested on: Plasmodium berghei; assay: Antimalarial activity as 60-day survivors in infected mice (Mus musculus) after single 320mg/kg subcutaneous dose 72 hr post infection
How it was run: (§1)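 Mice were infected with a normal drug-sensitive Plasmodium berghei strain. At 72 h postinfection each received one subcutaneous dose of compound dissolved or suspended in peanut oil, in five-mouse groups per dose. The read-out was the number of mice alive at 60 days postinfection, which were scored as cured.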

[2] = tested on: Plasmodium berghei; assay: Change in mean survival time for control (average 6.2 days) versus treated mice (Mus musculus) 72 hrs after 5 mg/kg subcutaneous dose
[3] = tested on: Plasmodium berghei; assay: Change in mean survival time for control (average 6.2 days) versus treated mice (Mus musculus) 72 hrs after 160 mg/kg subcutaneous dose
[4] = tested on: Plasmodium berghei; assay: Difference in mean survival time in mice (Mus musculus) (control = 6.2 days) after single 40mg/kg subcutaneous dose 72hr post infection
[5] = tested on: Plasmodium berghei; assay: Change in mean survival time for control (average of 6.2 days) versus treated mice (Mus musculus) 72 hrs after 80 mg/kg subcutaneous dose
[6] = tested on: Plasmodium berghei; assay: Change in mean survival time for control (average 6.2 days) versus treated mice (Mus musculus) 72 hrs after 20 mg/kg subcutaneous dose
[7] = tested on: Plasmodium berghei; assay: Change in mean survival time for control (average 6.2 days) versus treated mice (Mus musculus) 72 hrs after […] subcutaneous dose
[8] = tested on: Plasmodium berghei; assay: Change in mean survival time for control (average 6.2 days) versus treated mice (Mus musculus) 72 hrs after 640 mg/kg subcutaneous dose
[9] = tested on: Plasmodium berghei; assay: Change in mean survival time for control (average 6.2 days) versus treated mice (Mus musculus) 72 hrs after 320 mg/kg subcutaneous dose
[10] = tested on: Mus musculus; assay: Antimalarial activity, administered as a single subcutaneous dose of 80 mg/kg, 72 hrs post infection measured as number of mice (Mus musculus) surviving at 60 days post infection; how it was run: as §1
[11] = tested on: Plasmodium berghei; assay: (§2) Change in mean survival time for control (average 6.2 days) versus treated mice (Mus musculus) 72 hrs after […] subcutaneous dose
[12] = tested on: Mus musculus; assay: Antimalarial activity, administered as a single subcutaneous dose of 640 mg/kg, 72 hrs post infection measured as number of mice (Mus musculus) surviving at 60 days post infection; how it was run: as §1
[13] = tested on: Plasmodium berghei; assay: Change in mean survival time for control (average 6.2 days) versus treated mice (Mus musculus) 72 hrs after 10 mg/kg subcutaneous dose
[14] = tested on: Mus musculus; assay: Antimalarial activity, administered as a single subcutaneous dose of 40 mg/kg, 72 hrs post infection measured as number of mice (Mus musculus) surviving at 60 days post infection; how it was run: as §1
[15] = tested on: Plasmodium berghei; assay: Antimalarial activity as 60-day survivors in Plasmodium berghei infected mice (Mus musculus) after single 160mg/kg subcutaneous dose 72 hr post infection; how it was run: as §1
[16] = tested on: Plasmodium berghei; assay: Change in mean survival time for control (average 6.2 days) versus treated mice (Mus musculus) after 40 mg/kg subcutaneous dose
[17] = tested on: Plasmodium berghei; assay: Antimalarial activity in primary screen
[18] = tested on: Plasmodium berghei; assay: Change in mean survival time for control (average 6.2 days) versus treated mice (Mus musculus) after 160 mg/kg subcutaneous dose
[19] = tested on: Plasmodium berghei; assay: Change in mean survival time in control (average 6.2 days) versus treated mice (Mus musculus) after 80 mg/kg subcutaneous dose
[20] = tested on: Plasmodium berghei; assay: Change in mean survival time for control (average 6.2 days) versus treated mice (Mus musculus) after 20 mg/kg subcutaneous dose
[21] = tested on: Plasmodium berghei; assay: as §2; remark: listed apart in the source
[22] = tested on: Plasmodium berghei; assay: Change in mean survival time for control (average 6.2 days) versus treated mice (Mus musculus) after 320 mg/kg subcutaneous dose
[23] = tested on: Plasmodium berghei; assay: Change in mean survival time of Plasmodium berghei infected mice (Mus musculus) on 1.25 mg/kg subcutaneous dose
[24] = tested on: Plasmodium berghei; assay: Difference in mean survival time of Plasmodium berghei infected mice (Mus musculus) after 10 mg/kg subcutaneous dose
[25] = tested on: Plasmodium berghei; assay: Change in mean survival time of Plasmodium berghei infected mice (Mus musculus) after […] subcutaneous dose
[26] = tested on: Plasmodium berghei; assay: Change in mean survival time of Plasmodium berghei infected mice (Mus musculus) after 5 mg/kg subcutaneous dose
[27] = tested on: Plasmodium berghei; assay: Antimalarial activity as 60-day survivors in infected mice (Mus musculus) after single 20 mg/kg subcutaneous dose 72hr post infection; how it was run: as §1

| SMILES | No. of mice cured [1] | No. of mice cured [10] | No. of mice cured [12] | No. of mice cured [15] | Delta MST [16] | ED30 [17] | Delta MST [18] | Delta MST [19] | Delta MST [20] | Delta MST [21] | Delta MST [22] | Delta MST [23] | Delta MST [24] | Delta MST [25] | also measured |
| --- | --- | --- | --- | --- | --- | --- | --- | --- | --- | --- | --- | --- | --- | --- | --- |
| CCCN(CCC)Cc1cc(Nc2ccnc3cc(Cl)ccc23)cc(-c2ccc(Cl)cc2)c1O | 4 | 3 | 3 | 2 | – | – | – | – | – | – | – | – | – | – | Delta MST [2]: 3.8 days; Delta MST [3]: 26.6 days; Delta MST [4]: 24.4 days; Delta MST [5]: 27.6 days; Delta MST [6]: 11.2 days; Delta MST [7]: 0.8 days; Delta MST [8]: 18.1 days; Delta MST [9]: 29.6 days; Delta MST [11]: 0.4 days; Delta MST [13]: 6.8 days; No. of mice cured [14]: 1 |
| CCN(CC)Cc1cc(Nc2cc[n+]([O-])c3cc(Cl)ccc23)cc(-c2cc(OC)ccc2OC)c1O | – | – | 1 | – | 2.6 days | 2450 mg/kg | 6 days | 2 days | 0.6 days | 27.1 days | 7.8 days | – | – | – | – |
| CCN(CC)Cc1cc(Nc2cc[n+]([O-])c3cc(Cl)ccc23)cc(-c2ccc(OC)cc2)c1O | 1 | – | 2 | – | 7.3 days | 423 mg/kg | 7.3 | 9.1 days | 3.7 days | 15 days | 8.2 days | 0.1 days | 1.1 days | -0.1 days | – |
| CCN(CC)Cc1cc(Nc2cc[n+]([O-])c3cc(Cl)ccc23)cc(-c2ccc(Cl)c(Cl)c2)c1O | 5 | 2 | 5 | 2 | 21.2 days | 36.6 mg/kg | 29.1 days | 25.7 days | 12 days | – | – | -0.1 days | 5.9 days | -0.1 days | Delta MST [26]: 0.7 days; No. of mice cured [14]: 1 |
| CCN(CC)Cc1cc(Nc2cc[n+]([O-])c3cc(Cl)ccc23)cc(-c2ccncc2)c1O | 2 | – | 3 | – | 5.7 days | 330 mg/kg | 10.7 days | 8.3 days | 3.3 days | 21.9 days | 12.6 days | – | – | – | – |
| [O-][n+]1ccc(Nc2cc(CN3CCCC3)c(O)c(-c3ccc(Cl)c(Cl)c3)c2)c2ccc(Cl)cc21 | 5 | 2 | 5 | 3 | 10.7 days | – | 24.4 days | 25.4 days | 7.9 days | – | – | -0.1 days | 2.3 days | -0.1 days | Delta MST [26]: 0.7 days |
| CCN(CC)Cc1cc(Nc2cc[n+]([O-])c3cc(Cl)ccc23)cc(-c2ccccn2)c1O | 1 | – | 1 | – | 0 days | 550 mg/kg | 3 days | 1 days | 0.4 days | 9.1 days | 5.1 days | – | – | – | – |
| CCN(CC)Cc1cc(Nc2cc[n+]([O-])c3cc(Cl)ccc23)cc(-c2ccc(C)cc2)c1O | – | – | – | – | 0.5 days | – | 5.1 days | 4.3 days | – | 10.5 days | 15.7 days | – | – | – | No. of mice cured [27]: 1.3 |
